For experiment [1], the system named is WASF3 phosphorylation in MDA-MB-231 cells. Conditions: inactivation of HSP90; cited from earlier work.
For another experiment, the system named is KISS1. Nature of the experiment: KISS1 levels by western blot. It is filed as cell-based. Conditions: MDA-MB-231 cells, compared with scrambled peptides.
Experiment [2] deals with WASF3 phosphorylation in MDA-MB-231 cells. Nature of the experiment: WASF3 phosphorylation status. The format is cell-based. Conditions: for WASF3 phosphorylation levels: MDA-MB-231 cells in serum. The gist of the method:
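MDA-MB-231 cells were treated with stapled peptides, the scrambled control peptide, or the HSP90 inhibitor 17-AAG for comparison. WASF3 was immunoprecipitated, with IgG IP as the negative control. Immunoblots were probed with the PY20 antibody for phosphorylation and with WASF3 antibody for total protein.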

Experiment [3] deals with breast or prostate cancer cells. Nature of the experiment: MTS cell proliferation assay. The format is cell-based. Conditions: 10 µM, over 24 hours. In general terms: Tetrazolium dyes change colour on reduction, which living cells bring about.
Experiment [4] concerns breast and prostate cancer cells. Nature of the experiment: Transwell invasion assay. It is filed as cell-based. Conditions: for reduction of invasion potential: Transwell, 24 hours, 10 µM, compared with SCR peptides or DMSO; for dose dependence of suppression of cell invasion: high dose 10 µM versus low dose 2.5 µM.
In a further experiment the test system is WASF3. Nature of the experiment: WASF3 protein levels by western blot. The format is cell-based. Conditions: MDA-MB-231 cells cultured in serum.
For a further experiment, the target named is WASF3-CYFIP1 complex (Homo sapiens, UniProt Q7L576). Nature of the experiment: Immunoprecipitation of WASF3, western blot for CYFIP1. The format is cell-based. Conditions: MDA-MB-231 cells treated with peptide, IP of WASF3.
Experiment [5] concerns breast and prostate cell lines. Kind of experiment: Scratch wound. The format is cell-based. Conditions: scratch wound assay, compared with DMSO and scrambled peptide.
The subject of experiment [6] is CYFIP1. Kind of experiment: CYFIP1 protein levels by western blot. The format is cell-based. Conditions: 24 hours treatment.
Experiment [7] addresses Rac1/2 binding to the WASF3 complex (Homo sapiens, UniProt Q7L576). Kind of experiment: IP with WASF3 antibodies, western blot for Rac1/Rac2. It is filed as cell-based. Conditions: MDA-MB-231 cells. The gist of the method: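 MDA-MB-231 cells were left untreated or treated with stapled test peptides or a scrambled control peptide. Lysates were immunoprecipitated with anti-WASF3 antibody, and the immunocomplex was western blotted for Rac1 and Rac2.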

Experiment [8] addresses CYFIP1 (Homo sapiens, UniProt Q7L576). Nature of the experiment: Avidin-biotin pull down with biotinylated stapled peptides, western blot. It is filed as binding. Conditions: 2.5 µM versus 10 µM biotinylated peptide, MDA-MB-231 cells. An outline of the steps: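 MDA-MB-231 cells exposed to biotin-labelled stapled test peptides at 2.5 or 10 µM, with biotinylated scrambled peptides as controls. Lysates incubated overnight at 4 °C with immobilised avidin resin. Pulled-down material resolved by SDS-PAGE and western blotted for CYFIP1.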

Rac1/2 binding to the WASF3 complex, sequence (Q7L576 whole entry): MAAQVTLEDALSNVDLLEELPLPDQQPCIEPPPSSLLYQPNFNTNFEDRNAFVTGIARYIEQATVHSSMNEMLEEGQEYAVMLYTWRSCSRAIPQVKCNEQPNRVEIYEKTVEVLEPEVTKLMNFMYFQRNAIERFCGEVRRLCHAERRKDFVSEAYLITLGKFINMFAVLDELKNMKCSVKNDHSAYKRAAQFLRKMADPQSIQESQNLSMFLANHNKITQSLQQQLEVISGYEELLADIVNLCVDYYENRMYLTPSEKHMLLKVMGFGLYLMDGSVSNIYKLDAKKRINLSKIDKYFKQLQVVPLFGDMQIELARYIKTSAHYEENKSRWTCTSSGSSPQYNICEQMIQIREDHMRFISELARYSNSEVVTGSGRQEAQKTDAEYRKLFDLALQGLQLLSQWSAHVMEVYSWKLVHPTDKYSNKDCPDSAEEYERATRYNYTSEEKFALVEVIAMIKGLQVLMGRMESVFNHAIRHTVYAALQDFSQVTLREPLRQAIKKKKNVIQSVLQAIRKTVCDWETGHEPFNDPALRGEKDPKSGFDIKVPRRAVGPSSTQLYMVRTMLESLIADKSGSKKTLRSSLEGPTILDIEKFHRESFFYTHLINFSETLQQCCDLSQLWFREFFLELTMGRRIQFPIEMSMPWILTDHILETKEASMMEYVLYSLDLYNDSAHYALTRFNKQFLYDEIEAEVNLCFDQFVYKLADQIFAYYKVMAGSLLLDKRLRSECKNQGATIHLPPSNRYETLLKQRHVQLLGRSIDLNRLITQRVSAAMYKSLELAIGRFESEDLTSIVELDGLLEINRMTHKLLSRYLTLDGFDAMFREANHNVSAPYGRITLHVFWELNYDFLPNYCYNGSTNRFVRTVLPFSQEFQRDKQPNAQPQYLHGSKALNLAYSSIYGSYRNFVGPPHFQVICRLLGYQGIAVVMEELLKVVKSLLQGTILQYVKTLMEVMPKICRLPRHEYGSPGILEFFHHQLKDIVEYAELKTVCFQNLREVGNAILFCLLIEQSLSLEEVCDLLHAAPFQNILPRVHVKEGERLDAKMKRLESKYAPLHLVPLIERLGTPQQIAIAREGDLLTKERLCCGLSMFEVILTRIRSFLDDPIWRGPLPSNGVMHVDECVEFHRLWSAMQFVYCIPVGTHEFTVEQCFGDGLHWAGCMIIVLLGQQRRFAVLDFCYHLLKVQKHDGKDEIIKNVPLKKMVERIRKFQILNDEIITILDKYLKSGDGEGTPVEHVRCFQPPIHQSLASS
Rac1/2 binding to the WASF3 complex, sequence (Q9Y2A7 whole entry partner): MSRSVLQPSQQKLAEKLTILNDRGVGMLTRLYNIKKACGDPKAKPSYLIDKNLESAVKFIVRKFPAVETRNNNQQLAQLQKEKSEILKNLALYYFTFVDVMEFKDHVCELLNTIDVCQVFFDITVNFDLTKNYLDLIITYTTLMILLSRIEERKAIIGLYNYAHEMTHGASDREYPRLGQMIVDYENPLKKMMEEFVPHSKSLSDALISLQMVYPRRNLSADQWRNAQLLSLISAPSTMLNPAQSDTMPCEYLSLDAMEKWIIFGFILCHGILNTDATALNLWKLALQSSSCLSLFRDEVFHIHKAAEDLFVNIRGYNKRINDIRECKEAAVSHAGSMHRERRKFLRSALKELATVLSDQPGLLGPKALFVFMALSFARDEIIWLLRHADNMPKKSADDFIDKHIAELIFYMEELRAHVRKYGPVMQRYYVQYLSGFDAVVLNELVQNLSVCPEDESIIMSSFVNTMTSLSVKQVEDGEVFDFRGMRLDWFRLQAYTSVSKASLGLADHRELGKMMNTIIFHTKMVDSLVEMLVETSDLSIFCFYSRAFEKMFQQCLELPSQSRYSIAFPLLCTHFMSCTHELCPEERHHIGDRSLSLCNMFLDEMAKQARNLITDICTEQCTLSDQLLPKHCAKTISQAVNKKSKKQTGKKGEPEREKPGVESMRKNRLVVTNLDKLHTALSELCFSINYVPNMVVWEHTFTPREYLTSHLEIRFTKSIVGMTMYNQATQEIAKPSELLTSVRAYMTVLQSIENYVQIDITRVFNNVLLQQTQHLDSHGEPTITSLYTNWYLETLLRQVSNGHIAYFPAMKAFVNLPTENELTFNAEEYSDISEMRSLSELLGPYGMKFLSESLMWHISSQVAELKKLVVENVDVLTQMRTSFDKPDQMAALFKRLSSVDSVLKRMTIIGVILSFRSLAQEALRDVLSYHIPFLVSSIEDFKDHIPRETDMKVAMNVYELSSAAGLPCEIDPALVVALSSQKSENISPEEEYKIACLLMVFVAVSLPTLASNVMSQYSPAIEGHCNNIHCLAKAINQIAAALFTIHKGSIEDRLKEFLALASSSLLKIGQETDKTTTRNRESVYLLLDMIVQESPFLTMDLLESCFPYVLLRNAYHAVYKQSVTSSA
WASF3-CYFIP1 complex, sequence (Q7L576 whole entry): as the sequence (Q7L576 whole entry) above
WASF3-CYFIP1 complex, sequence (Q9Y2A7 whole entry partner): as the sequence (Q9Y2A7 whole entry partner) above
CYFIP1 (Homo sapiens, UniProt Q7L576), sequence (Q7L576 whole entry): as the sequence (Q7L576 whole entry) above

For the compound `C=CCNC1=C2C[C@@H](C)C[C@H](OC)[C@H](O)[C@@H](C)/C=C(\C)[C@H](OC(N)=O)[C@@H](OC)/C=C\C=C(/C)C(=O)NC(=CC1=O)C2=O` [17-AAG], the WASF3 phosphoactivation entry in experiment [1] is on record as “reduced WASF3 phosphoactivation”.

As to “LEK*TNS*LAKIIRQL (sidechain bridge or staple) [WAHM1]”, in the experiment with KISS1, the KISS1 levels result is on record as “increased KISS1 levels”. The “suppression of WASF3 phosphorylation compared with 17-AAG” value in [2] (MDA-MB-231 cells) is reported as “more efficient than the 17-AAG HSP90 inhibitor”. In addition, the WASF3 phosphorylation levels entry in experiment [2] is listed as “dramatic decrease in WASF3 phosphorylation levels”. For the same compound, the cell proliferation result in experiment [3] is reported as “no significant difference in cell proliferation”. In experiment [4], the “reduction of invasion potential” value is 50–75% and the “dose dependence of suppression of cell invasion” value was “dose-dependent effect”. Besides, the WASF3 protein levels entry in the experiment on WASF3 is recorded as “without a reduction in WASF3 protein levels”. For the same compound, at WASF3-CYFIP1 complex, the “CYFIP1 in the WASF3 immunocomplex” value is reported as “not present in the immunocomplex”. In addition, the “migration potential / cell motility” value in experiment [5] was “significant reduction in cell motility”. Also, the “intracellular levels of WASF3 or CYFIP1” value with CYFIP1 [6] is reported as “did not affect intracellular levels of either WASF3 or CYFIP1”. Moreover, the “Rac2 in the WASF3 IP” value in experiment [7] is recorded as “could not be detected”. The “concentration dependence of CYFIP1 pull down” value on CYFIP1 [8] was “concentration-dependent”.

With “LEKKTN*TLA*IIRQL (sidechain bridge or staple) [WAHM2]”, the KISS1 levels result with KISS1 is “increased KISS1 levels”. In experiment [2], the WASF3 phosphorylation levels result is recorded as “dramatic decrease in WASF3 phosphorylation levels”. Further, in experiment [3], the cell proliferation result is “no significant difference in cell proliferation”. In experiment [4], the “reduction of invasion potential” value is listed as 50–75% and the “dose dependence of suppression of cell invasion” value is listed as “dose-dependent effect”. Further, in the experiment on WASF3, the WASF3 protein levels entry is reported as “without a reduction in WASF3 protein levels”. Besides, the “CYFIP1 in the WASF3 immunocomplex” value on WASF3-CYFIP1 complex is listed as “not present in the immunocomplex”. Besides, the “migration potential / cell motility” value in experiment [5] is listed as “significant reduction in cell motility”. Moreover, the “intracellular levels of WASF3 or CYFIP1” value with CYFIP1 [6] is “did not affect intracellular levels of either WASF3 or CYFIP1”. Moreover, the “concentration dependence of CYFIP1 pull down” value on CYFIP1 [8] is “concentration-dependent”.

For the compound “SRA*LLI*TKIQNELK (sidechain bridge or staple) [SCR1]”, in [7], the “Rac2 in the WASF3 IP” value is on record as “present”.

The values are drawn from article PMC4828974 (Cancer research, 2015).
